Measured values from ChEMBL document CHEMBL1122366, “Potential antiatherosclerotic agents. 3. Substituted benzoic and non benzoic acid analogues of cetaben” (1983).

Assays:
Rattus norvegicus [1] = experiment: In vivo triglyceride lowering activity when dosed at 0.03 % of the diet; type: functional
How it was run: (§1)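 Normal rats were dosed in the diet. Serum sterol and triglyceride levels were measured and expressed as the mean percent of control values. Significance versus control was reported at p < 0.05, 0.01 and 0.001.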

Rattus norvegicus [2] = experiment: In vivo sterol lowering activity at dose of 0.10 % of the diet; type: functional; how it was run: as §1
Rattus norvegicus [3] = experiment: In vivo triglyceride lowering activity when dosed as 0.01 % of the diet; type: functional; how it was run: as §1
Rattus norvegicus [4] = experiment: In vivo sterol lowering activity when dosed as 0.01 % of the diet; type: functional; how it was run: as §1
[5] = molecular target: T1, Sterol O-acyltransferase 1 (Rattus norvegicus) (UniProt O70536); experiment: In vitro inhibition of acyl coenzyme A:cholesterol acyltransferase; design: concentration or dose not given beside the values; conditions: concentration not given here
T1 sequence (whole entry): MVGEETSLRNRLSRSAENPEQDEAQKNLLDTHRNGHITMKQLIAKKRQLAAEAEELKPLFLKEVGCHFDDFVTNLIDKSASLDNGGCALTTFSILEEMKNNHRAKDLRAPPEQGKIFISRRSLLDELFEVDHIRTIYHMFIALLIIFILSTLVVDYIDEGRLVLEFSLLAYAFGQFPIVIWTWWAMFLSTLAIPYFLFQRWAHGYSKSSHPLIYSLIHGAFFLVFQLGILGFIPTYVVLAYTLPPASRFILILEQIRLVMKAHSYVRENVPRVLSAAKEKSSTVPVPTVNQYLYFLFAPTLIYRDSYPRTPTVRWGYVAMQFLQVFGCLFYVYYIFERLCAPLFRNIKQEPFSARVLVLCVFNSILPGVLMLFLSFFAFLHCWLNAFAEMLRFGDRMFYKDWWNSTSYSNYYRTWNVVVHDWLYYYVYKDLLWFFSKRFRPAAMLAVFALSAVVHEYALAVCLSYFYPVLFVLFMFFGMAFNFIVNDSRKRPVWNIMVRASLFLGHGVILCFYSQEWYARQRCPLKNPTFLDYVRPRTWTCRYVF
How it was run: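 Enzyme fatty acyl-CoA:cholesterol acyltransferase (ACAT), assayed in vitro at a single drug concentration of 5.2 μg/mL. The value is the mean percent inhibition of enzyme activity.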

Rattus norvegicus [6] = experiment: In vivo triglyceride lowering activity dosed at 0.10 % of the diet.; type: functional; how it was run: as §1
Rattus norvegicus [7] = experiment: In vivo sterol lowering activity when dosed as 0.03 % of the diet; type: functional; how it was run: as §1

Row | SMILES | serum triglyceride level, percent of control (Rattus norvegicus [1]) [%] | serum sterol level, percent of control (Rattus norvegicus [2]) [%] | serum triglyceride level, percent of control (Rattus norvegicus [3]) [%] | serum sterol level, % of control (Rattus norvegicus [4]) [%] | inhibition [5] [%] | serum triglyceride, percent of control (Rattus norvegicus [6]) [%] | serum sterol level, percent of control (Rattus norvegicus [7]) [%]
1 | CCCCCCCCCCCCCCCCNc1ccc(O)cc1 | 124 | 92 | 118 | 104 | 0 | 104 | 99
2 | CCCCCCCCCCCCCCCCN(C=O)c1ccc(C(=O)OCC)cc1 | 90 | 96 | 102 | 101 | 9 | 75 | 117
3 | CCCCCCCCCCCCCCCCNc1ccc(C(=O)NCC(=O)OCC)cc1 | 74 | 92 | 78 | 92 | 16 | <69 | 96
4 | CCCCCCCCCCCCCCCCNc1ccc(C(=O)SCC(O)CO)cc1 (centres undefined) | 83 | <82 | 106 | 93 | 3 | <64 | 92
5 | CCCCCCCCCCCCCCCCNc1cc(C(=O)[O-])c(C(=O)[O-])c(C(=O)[O-])c1.[Na+].[Na+].[Na+] | <68 | 97 | 82 | 100 | < 24 | 93 | 100
6 | CCCCCCCCCCCCCCCCNc1ccc(SCC(=O)O)cc1 | 110 | 93 | 72 | 92 | < 22 | 100 | 97
7 | CCCCCCCCCCCCCCCCNc1ccc(C(=O)N2CCCCCC2)cc1 | 90 | 106 | 72 | 110 | < 61 | 68 | 105
8 | CCCCCCCCCCCCCCCCNc1cc(C(=O)[O-])cc(C(=O)[O-])c1.[Na+].[Na+] | 115 | 90 | 96 | 92 | 0 | 103 | 99
9 | CCCCCCCCCCCCCCCCNc1ccc(C(=O)OCCCO)cc1 | <74 | <68 | <67 | 94 | 14 | <46 | <82
10 | CCCCCCCCCCCCCCCCNc1ccc(C(=O)OCCO)cc1 | <65 | <83 | <75 | 106 | 17 | <52 | 92
11 | CCCCCCCCCCCCCCCCNC1CCC(C(=O)OC)CC1 (centres undefined) | 88 | <71 | 78 | 99 | < 37 | <63 | 92
12 | CCCCCCCCCCCCCCCCNc1ccc(C(=O)CO)cc1 | 75 | <85 | 89 | 103 | 20 | <71 | 97
